The values that follow come from ChEMBL document CHEMBL2429796, “Discovery and synthesis of novel benzofurazan derivatives as inhibitors of influenza A virus” (Bioorg Med Chem Lett, 2013).

In data set [1] the test system is Influenza A virus. As to the kind of experiment: Antiviral activity against Influenza A virus A/WSN/33(H1N1) infected in MDCK cells after 48 hrs by plaque reduction assay. The format is functional, organism-based, A/WSN/1933(H1N1). Summed up: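 Plaque-reduction assay in MDCK cells infected with influenza A/WSN/33 (H1N1). IC50 was determined only for compounds positive in an ELISA prescreen for binding to the polymerase PA subunit.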
A general note: Plaques are areas of infected cells; plaque reduction assays count them against a control.

In data set [2] the test system is MDCK. As to the kind of experiment: Cytotoxicity against MDCK cells. The format is cell-based, Canis lupus familiaris. As to conditions: dog.
In data set [3] the test system is HEK-293T. Nature of the data set: Inhibition of influenza A virus HA-tagged polymerase acidic protien transfected in HEK293T cells after 24 hrs by ELISA. Type of data set: cell-based.
[4] abbreviates: Influenza A virus, A/WSN/1933(H1N1), MDCK, 48 h, read-out: IC50.

Molecules are shown by their SMILES. Activity calls are given as the source filed them. The rule behind the calls is not given here.

Consider `O=[N+]([O-])c1ccc(Sc2ccc(Cl)cc2)c2nonc12`, for which, in data set [1] (setting [4]), the IC50 (commonly the concentration that inhibits the measured activity by half) is 10 µM. Further, the Cytotoxic concentration in data set [2] was 40 µM. In data set [3], the inhibition result was “Active”.
With `COc1ccc(Sc2ccc([N+](=O)[O-])c3nonc23)cc1`, the IC50 entry in data set [1] (mdck) is listed as “Not Active”. The molecule further had a Cytotoxic concentration in data set [2] of 40 µM. Moreover, the inhibition entry in data set [3] was “Active”.
In the case of `Nc1cccc(Sc2ccc([N+](=O)[O-])c3nonc23)c1`, the IC50 in data set [1] (setting [4]) amounted to 10 µM. The Cytotoxic concentration in data set [2] came out at 40 µM. Besides, in data set [3], the inhibition entry was “Active”.
In the case of `N#Cc1ccc(Oc2ccc([N+](=O)[O-])c3nonc23)cc1`, the half-inhibitory concentration (IC50) result in data set [1] (mdck) is given as “Not Active”. For the same molecule, in data set [3], the inhibition entry was “Active”.
Take `O=[N+]([O-])c1ccc(Sc2ccccc2Br)c2nonc12`: the IC50 in data set [1] (setting [4]) was > 10 µM. This molecule also had a Cytotoxic concentration in data set [2] of 40 µM. Further, in data set [3], the inhibition result is “Active”.
On the same counts, the results for `O=[N+]([O-])c1ccc(Nc2ccccc2S)c2nonc12` are 20 µM, > 80 µM and “Active”.
As for `O=[N+]([O-])c1ccc(Oc2ccc(CCO)cc2)c2nonc12`, in data set [1] (setting [4]), the IC50 was determined as 10 µM. The Cytotoxic concentration in data set [2] stood at 20 µM. Also, in data set [3], the inhibition entry is “Active”.
Regarding `O=[N+]([O-])c1ccc(OCc2ccccc2)c2nonc12`, the concentration for half-maximal inhibition (IC50) result in data set [1] (mdck) is “Not Active”. In addition, the inhibition result in data set [3] was “Active”.
For `O=[N+]([O-])c1cccc(CSc2ccc([N+](=O)[O-])c3nonc23)c1`, the IC50 in data set [1] (setting [4]) stood at 1 µM. The molecule also returned a Cytotoxic concentration in data set [2] of 20 µM. Besides, in data set [3], the inhibition entry was “Active”.
For `O=[N+]([O-])c1ccc(Sc2ccc(Br)cc2)c2nonc12` the same measures were 10 µM, 40 µM and “Active”.
As to `COc1ccc(CSc2ccc(Cl)c3nonc23)cc1`, the 50% inhibitory concentration (IC50) entry in data set [1] (mdck) is recorded as “Not Active”. The inhibition entry in data set [3] was “Active”.
Take `O=[N+]([O-])c1ccc(SCc2ccc(Cl)cc2)c2nonc12`: in data set [1] (mdck), the IC50 entry is reported as “Not Active”. Further, the inhibition entry in data set [3] was “Active”.
As to `O=[N+]([O-])c1ccc(Sc2ccc(F)cc2)c2nonc12`, the IC50 in data set [1] (setting [4]) stood at 5 µM. Besides, the Cytotoxic concentration in data set [2] is 40 µM. For the same molecule, the inhibition result in data set [3] is “Active”.
For `O=[N+]([O-])c1ccc(Sc2ccccc2)c2nonc12`, the IC50 result in data set [1] (mdck) is reported as “Not Active”. In data set [2], the Activity turned out to be 20 µM. The inhibition result in data set [3] was “Active”.
As to `COc1ccc(Oc2ccc([N+](=O)[O-])c3nonc23)cc1`, the IC50 in data set [1] (setting [4]) is 30 µM. In data set [2], the Cytotoxic concentration was determined as 60 µM. Besides, the inhibition entry in data set [3] is “Active”.
Turning to `COc1cccc(Oc2ccc([N+](=O)[O-])c3nonc23)c1`, the IC50 entry in data set [1] (mdck) is on record as “Not Active”. Moreover, the inhibition entry in data set [3] is “Active”.
Turning to `O=[N+]([O-])c1ccc(SCc2ccccc2)c2nonc12`, the half-inhibitory concentration (IC50) result in data set [1] (mdck) is reported as “Not Active”. The same molecule had an Activity in data set [2] of 20 µM. In addition, in data set [3], the inhibition result is “Active”.
As to `O=[N+]([O-])c1ccc(SCc2ccc(Br)cc2)c2nonc12`, the IC50 in data set [1] (setting [4]) is ≥ 5 µM. Moreover, in data set [2], the Cytotoxic concentration is > 10 µM. In data set [3], the inhibition entry is “Active”.
For the molecule `CNc1ccc(SCc2ccc(OC)cc2)c2nonc12`, in data set [1] (mdck), the IC50 entry was “Not Active”. In addition, in data set [3], the inhibition entry was “Active”.
As to `O=Cc1ccc(Oc2ccc([N+](=O)[O-])c3nonc23)cc1`, the concentration for half-maximal inhibition (IC50) in data set [1] (setting [4]) was 20 µM. For the same molecule, the Cytotoxic concentration in data set [2] was > 40 µM. Besides, the inhibition result in data set [3] was “Active”.
With `O=[N+]([O-])c1ccc(Nc2ccccc2O)c2nonc12`, in data set [1] (mdck), the half-inhibitory concentration (IC50) result was “Not Active”. The inhibition result in data set [3] was “Active”.
With `O=[N+]([O-])c1ccc(Oc2cccc(Br)c2)c2nonc12`, the half-maximal inhibitory concentration (IC50) in data set [1] (setting [4]) was 20 µM. Also, the Cytotoxic concentration in data set [2] was > 40 µM. Besides, the inhibition result in data set [3] was “Active”.
Turning to `O=[N+]([O-])c1ccc(SCc2ccc(F)cc2)c2nonc12`, the concentration for half-maximal inhibition (IC50) result in data set [1] (mdck) is reported as “Not Active”. The molecule also came in with a Cytotoxic concentration in data set [2] of 20 µM. For the same molecule, the inhibition entry in data set [3] is “Active”.
With `O=[N+]([O-])c1ccc(Nc2ccc(O)cc2)c2nonc12`, the IC50 entry in data set [1] (mdck) was “Not Active”. For the same molecule, the inhibition entry in data set [3] is “Active”.
In the case of `COc1ccc(CSc2ccc(NCc3ccccc3)c3nonc23)cc1`, the IC50 result in data set [1] (mdck) was “Not Active”. Besides, the inhibition entry in data set [3] was “Active”.
With `O=[N+]([O-])c1ccc(Sc2ccc([N+](=O)[O-])c3nonc23)cc1`, in data set [1] (setting [4]), the IC50 stood at 10 µM. In data set [2], the Cytotoxic concentration was 40 µM. Besides, in data set [3], the inhibition result was “Active”.
